The values that follow come from ChEMBL document CHEMBL4513216, “Probing the Open Global Health Chemical Diversity Library for Multistage-Active Starting Points for Next-Generation Antimalarials” (ACS Infect Dis, 2020).

The nature of the series: Toxicity liver stage against HepG2, at 10uM. It counts as cell-based. Further details: test concentration 10 uM, cell line HepG2-A16-CD81EGFP. The note with it: human, HepG2-A16-CD81EGFP cells; read-out: INHIBITION
In outline: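 Uninfected HepG2-A16-CD81EGFP cells, 3 × 10^3 per well, 1536-well, plated on prespotted compound at 10 μM final, parasite-free screening media added to match infected plates; puromycin 10 μM positive, DMSO 0.5% negative; run in parallel with 48 h PbLuc assay at 37 °C, 5% CO2; viability by CellTiter-Glo luminescence, normalized to controls.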

With `O=C(Nc1ccc(-c2csnn2)cc1)NC(CCO)C1CC1` (configuration not stated), the cytotoxicity at 10 µM turned out to be 15.6%.
As for `CCSCCNc1nc2c(s1)c(C)nn2C`, the figure is -0.145%; as for `CC(C)COCC(NC(=O)CSc1nnc[nH]1)c1ccco1` (configuration not stated), 11.4%.
As for `CCS(=O)(=O)c1ncc(CN2CCSCC2)n1CCc1ccccc1`, the figure is -1.95%; as for `CCC(C(=O)NC)N(c1cccc(C)c1)S(C)(=O)=O` (configuration not stated), -11.8%.
As for `CC(C(=O)Nc1ccc2ccccc2c1)N1CCC(n2ccnc2)CC1` (configuration not stated), the figure is -4%; as for `CN1CCC(c2cccc(-c3ccc(C(=O)O)cc3)n2)CC1`, -0.358%.
Turning to `Cn1cnc2c(N3CCOCC3)nc(C3CCNCC3)cc21`, the cytotoxicity at 10 µM was found to be 2.98%.
As for `CCn1nccc1CNC(=O)C1CCCCC1`, the figure is -0.488%; as for `CCOCCN1C[C@H](c2cccc(OC)c2)[C@@H](N)C1`, -0.786%.
As for `CCOc1ccc2oc(-c3cn(C)nc3C)c(O)c(=O)c2c1`, the figure is 7.72%.
As for `Cc1cc(C)nc(CN(C)C(=O)C(c2cccnc2)N2CCCC2)c1` (configuration not stated), the figure is -45.4%; as for `CC(C)(C)c1cc(CN2C[C@@H]3CC[C@H]2CN(Cc2ccccn2)C3)n[nH]1`, -0.123%.
With `COc1ccc(S(=O)(=O)NC(=O)COC2CCCCC2)cc1`, the cytotoxicity at 10 µM is -1.64%.
As to `O=C(Nc1cnccn1)[C@@H]1COC[C@H]2CN(C3CCCC3)C[C@H]21`, the cytotoxicity at 10 µM is -21.9%.
Consider `COc1ccc(C(C)=O)c(OCC(=O)NC(C)c2ccc(F)cc2)c1` (configuration not stated), for which the cytotoxicity at 10 µM worked out at 2.68%.
As for `COc1ccccc1C1CNC(=O)c2nc(-c3cnn(C)c3)[nH]c2C1` (configuration not stated), the figure is -5.33%; as for `CCC(=O)N1CCc2[nH]cnc2C12CCN(C(=O)c1snnc1C)CC2`, 13.9%; as for `Cc1cnc(CN2CCCC2c2cnn(C)c2)cn1` (configuration not stated), 0.35%.
As for `CN(C)C(=O)c1coc(COc2ccccc2)n1`, the figure is -7.3%.
As for `Cc1nc(CN2CCCC(CCc3ccccc3C(F)(F)F)C2)co1` (configuration not stated), the figure is 0.663%; as for `Cc1ccccc1C(CNC(=O)CSc1nnc(N)s1)N(C)C` (configuration not stated), 12%.
As for `CCOc1ccc(CC(=O)N2CCCC2c2cc(C)on2)cc1` (configuration not stated), the cytotoxicity at 10 µM is -46%.
Turning to `CCOCc1cc(CN2CCn3c(CO)nnc3C2)ccc1OC`, the cytotoxicity at 10 µM was -37.2%.
As for `CCc1c(C(=O)O)nnn1-c1cc(C)ccc1C`, the figure is -23.7%; as for `O=S1(=O)NCC2(CCN(Cc3ccncc3)CC2)Oc2ncccc21`, 5.97%; as for `CCS(=O)(=O)N1Cc2ncn(CC3CC3)c2C(COCC2CC2)C1` (configuration not stated), 0.822%.
As for `CN1CCN(C[C@@H]2CN(Cc3c(Cl)cncc3Cl)C[C@@H]2CO)CC1`, the figure is -124%; as for `CC(CS(C)(=O)=O)N(C(=O)c1ccc(Cl)s1)C1CC1` (configuration not stated), 1.51%; as for `Cc1cnn(CC2CCCN2Cc2nnc(C)o2)c1` (configuration not stated), -11.2%.
As for `COc1ccc(C(=O)CCC(=O)NCc2c(C)noc2C)cc1F`, the figure is 2.43%; as for `Cn1cc(CN2C[C@@H]3OCCN(CC4CCCC4)[C@@H]3C2)cn1`, -163%; as for `COc1cnc(N2CCCN(c3ccc(F)cc3)CC2)nc1`, -10.6%.
On to `Cc1nc2c(c(=O)[nH]1)CN(C(=O)CCC1CCCN(C)C1)C2` (configuration not stated), for which the cytotoxicity at 10 µM is -7.76%.
As for `COCCCN1C(=O)CC[C@H]2CN(Cc3ccc4nonc4c3)CC[C@H]21`, the figure is 2.46%; as for `CN1CCCn2c(nc(CNC(=O)c3ccsc3)cc2=O)C1`, 3.09%.
As for `CS(=O)(=O)N[C@H]1CCO[C@]2(CCN(CC3CCOCC3)C2)C1`, the figure is -122%; as for `COC(=O)[C@H](C)NC(=O)COc1nn(C)c2nc(C)cc(C)c12`, -2.53%; as for `Cc1cc(=O)n2nc(Oc3ccc(C#N)cc3Cl)sc2n1`, 1.15%.
As for `Cc1cc(C)n(CC2CCCN2C(=O)c2ccc(N(C)C)nn2)n1` (configuration not stated), the figure is 1.53%.
For `COCc1cccc(C(=O)N2C[C@@H]3CC[C@H]2CN(Cc2cscn2)C3)n1`, the cytotoxicity at 10 µM turned out to be 5.01%.
As for `CCn1nc(C)c(NC(=O)CCn2ncc3cc(C)ccc32)c1C`, the cytotoxicity at 10 µM was 10.8%.
As for `Cc1nc(-c2cc(C(=O)N3CCCN(C)CC3)c3ccccn23)cn1C`, the figure is 5.59%; as for `COc1ccnc(CN2CCC(O)(c3ccc(C)cn3)CC2)c1OC`, -138%.
As for `O=C(NCC1CCOC1)c1cc(-c2cccc(Cl)c2)[nH]n1` (configuration not stated), the figure is -1.74%; as for `CCc1noc(C(C)N2CCN(CC(C)C)CC2)n1` (configuration not stated), -4.05%.
As for `CN(C(=O)c1ccon1)[C@@H]1CCC[C@@H](Oc2ccccc2)[C@@H]1O`, the figure is -17.5%.
With `COCCn1c2c(ccc1=O)CCN(C(=O)Cc1cccs1)CC2`, the cytotoxicity at 10 µM stood at 1.44%.
As for `Cc1ncsc1C(=O)N(C)Cc1ccccc1`, the figure is -6.92%.
On to `CCC1=N[C@@]2(CC[C@@H]3CN(S(=O)(=O)N(C)C)C[C@@H]32)C(=O)N1CC(C)C`, for which the cytotoxicity at 10 µM turned out to be 10.3%.
As for `OCCN1CCN(CC(O)c2ccc(C(F)(F)F)cc2)CC1` (configuration not stated), the figure is -10%; as for `CN(C)Cc1cnn(-c2ccccc2C(=O)NCCC2CCCN2C)c1` (configuration not stated), 8.18%; as for `CCn1cc(S(=O)(=O)N2CCC(C)CC2)c(C)n1`, 8.44%.
As for `COc1ccc(C2(C(=O)NCc3c(C)ncc4c3CCNC4)CC2)cc1`, the figure is -50.7%.
As for `O=c1[nH]nc2c(S(=O)(=O)N3CCCCC3)cccn12`, the figure is 2.41%; as for `c1csc(-c2cc(CN3CCN(c4nccs4)CC3)no2)c1`, 13.2%; as for `Cc1ccc(N2Cc3cnn(Cc4ccc(F)cc4)c3C2)nn1`, 0.209%.
With `CC(O)c1cccc(Nc2nc(NCCO)c3ccccc3n2)c1` (configuration not stated), the cytotoxicity at 10 µM worked out at 18.4%.
As for `c1ccc(N2CCC(OCC3CCCCO3)CC2)nc1` (configuration not stated), the figure is -1.03%.
As for `O=C(NCC(=O)N1CCCCC1)c1ccc(Cl)cc1I`, the figure is -11.5%.
As for `COCc1ncc(-c2nccn2CCN(C)C)cn1`, the figure is 0.126%; as for `CN1CC2(CCN(CCCOCc3ccccc3)CC2)OC1=O`, 3.12%.
Turning to `Cc1cc(C)n(C2CCCN(C(=O)CCc3nccs3)C2)n1` (configuration not stated), the cytotoxicity at 10 µM is -28.1%.
As for `COCC1(C(=O)N2CCC(c3nccn3CC3CC3)CC2)CCC1`, the figure is 4.5%; as for `CCCNC(=O)NC(=O)CN1C=Nc2ccccc2S1(=O)=O`, -3.12%; as for `c1cnn(CCNCc2ccc(N3CCCCC3)cc2)c1`, -10.1%.
As for `CC(=O)NCCNC(=O)NCc1ccc(-n2ccc(C(F)(F)F)n2)cc1`, the figure is -6%; as for `Cc1cc(CN2CCN(C(=O)CCCc3nc(C(C)C)no3)CC2)on1`, -9.05%.
As for `CCn1cc(N)c(-c2nnc3n2CCC3)n1`, the figure is -12.1%.
Consider `COCCn1ccnc1CN(Cc1ccccn1)Cc1sccc1C`, for which the cytotoxicity at 10 µM was 2.16%.
As for `O=C1CSC(c2ccsc2)c2c(n(C3CCOCC3)[nH]c2=O)N1` (configuration not stated), the figure is 9.53%; as for `Cc1csc(C2CCCCN2C(=O)COCc2nc(C)no2)n1` (configuration not stated), 1.09%.
On to `COc1ccnc(N2CCN(C(=O)Cc3ccn(C(C)C)n3)CC2)n1`, for which the cytotoxicity at 10 µM is -16.2%.
Consider `O=C1CN(S(=O)(=O)c2ccc(F)cc2)CC(O)CN1CC1CC1` (configuration not stated), for which the cytotoxicity at 10 µM was 0.227%.
As for `CN(C)CC1(O)CCCN(Cc2ccccc2OCC(=O)N(C)C)C1` (configuration not stated), the figure is -1.21%; as for `CC(C)c1cc(C2CCN(Cc3cc(F)cc(F)c3)CC2)[nH]n1`, -7.46%.
As for `CCOC1COC2(CCN(Cc3cccc(C)n3)CC2)C1` (configuration not stated), the figure is 11.8%; as for `CC(=O)N1CCC2(CC1)CN(CC(C)C)CC21CCNC1=O` (configuration not stated), -1.07%.
As for `CN(CCn1cccn1)S(=O)(=O)c1cccc(Cl)c1C#N`, the figure is 3.45%.
Take `CCOC(=O)c1coc(N2CCC(C(O)CC(C)C)CC2)n1` (configuration not stated): the cytotoxicity at 10 µM was 5.78%.
As for `Cc1csc(N2CCCN(C(=O)CCN3CCCC3=O)CC2)n1`, the figure is 24.3%; as for `CC(C)Oc1ncccc1CNC(=O)N1CCC1`, -7.6%; as for `CN(C)C(=O)CS(=O)(=O)Cc1cc(Cl)c2c(c1)OCCO2`, 1.38%.
As for `CCNc1ncc(CN2CCOC(Cc3cccc(OC)c3)C2)cn1` (configuration not stated), the figure is 0.583%; as for `O=C(c1ccn(-c2ccccc2)n1)N1CCCC(n2cccn2)C1` (configuration not stated), -10.8%.
As for `O[C@@H]1CC(CNCc2cccc(Cl)c2)(COc2cnccn2)C[C@@H]1O` (some centres not stated), the figure is -3.58%.
Turning to `COc1cccc2c(=O)n(Cc3cc(C4CC4)[nH]n3)cnc12`, the cytotoxicity at 10 µM turned out to be 3.76%.
As for `O=C(NCc1ccco1)[C@H]1CC[C@@H]2[C@@H](CCN2c2ncc(F)cn2)O1`, the figure is -78.4%; as for `CCc1cc(=O)[nH]c(NC2CCN(S(=O)(=O)c3ccccc3)CC2)n1`, -5.49%.
As for `CC(C)C(NC(=O)Nc1ccc(F)cc1)C(=O)N(C)C` (configuration not stated), the figure is -10.9%.
As for `CC(C)OCCCN(Cc1ccncc1)Cc1cccc(F)c1F`, the figure is -15.3%.
Consider `COc1ccc2c(c1)C(=O)N(C)C1(CCN(CC3CC3)CC1)N2`, for which the cytotoxicity at 10 µM is 6.4%.
As for `Cc1cc(C(=O)N2CC[C@](C)(O)[C@H](C)C2)c(C)n1C`, the figure is -1.43%; as for `Cn1nc2c(cc1=O)CN(c1nc3ccccc3s1)CC2`, 2.89%.
As for `Cc1ccsc1CN(CCN(C)C)C(=O)c1ccccc1C#N`, the figure is -119%; as for `N#Cc1ccnc(N2CCN(C(=O)NC3CCS(=O)(=O)C3)CC2)c1` (configuration not stated), -6.83%; as for `N#Cc1ccc(N2CCC3(CC2)COCCN3Cc2cccnc2)cc1`, -1.77%.
